The nature of assay [1]: Antiprion activity against Scrapie prion protein-mediated scrapie in mouse SMB cells assessed as remaining PrP-Sc level after 5 days by Bradford assay. The conditions noted are these: 120 h. The format is cell-based. The gist of the method: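 Same SMB dot-blot protocol with 5-day exposure. Compounds were rescreened over a range of concentrations to fit an EC₅₀ from dose-response curves. Each determination was run in triplicate, in at least two independent experiments. PrP^Sc was measured relative to an untreated DMSO-only control.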

Assay [2] can be described thus: Antiprion activity against Scrapie prion protein-mediated scrapie in RML mouse ScN2a cells assessed as reduction of PrP-Sc level after 6 days by immunoblotting. The format is cell-based. The conditions noted are these: 144 h.

The values that follow come from ChEMBL document CHEMBL1156119 (J Med Chem, 2009).

Each structure is given as a SMILES string.

One may read the EC50 as the concentration at which the effect is half-maximal.

In the case of `CCN(CC)CCCC(C)Nc1c2ccc(Cl)cc2nc2ccc(OC)cc12` (configuration not stated) [QUINACRINE], the EC50 was 420 nM in assay [1] and 300 nM in assay [2].
